ChEMBL document CHEMBL3525945, “Metabolic switching of BILR 355 in the presence of ritonavir. II. Uncovering novel contributions by gut bacteria and aldehyde oxidase” (Drug Metab Dispos, 2012)
Each block holds one molecule with its values, some of them ahead of it.

Tests used:
[1] = Drug level in human liver S9 fraction treated with BILR402 at 10 uM by LC-MS/MS analysis in presence of NADPH; type: ADME, subcellular; details: s9, 10 µM
Method in brief: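 BILR 402 (10 μM final) was incubated with human liver S9 or cytosol (1 mg/mL protein) in 0.05 M potassium phosphate pH 7.4 at 37 °C. Runs were done with or without 2.5 mM NADPH. Samples at 10, 20, 30 and 60 min were quenched in nevirapine/acetonitrile, filtered and analysed by LC-MS/MS; duplicate.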

[2] = Drug excretion in rat feces assessed as unchanged drug level; type: ADME, tissue-based; details: read-out: Drug excretion
[3] = Drug excretion in mouse feces assessed as unchanged drug level; type: ADME, tissue-based; details: read-out: Drug excretion
Liver microsome [4] = experiment: Drug metabolism in human liver microsomes assessed as BILR516 disproportionate human metabolite formation at 5 uM after 60 mins by LC-MS/MS analysis; type: ADME; details: 1 h
Method in brief: (§1)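 Pooled human liver microsomes, cytosol or S9 (1 mg/mL) were incubated with BILR 355 (5 μM final) in 0.05 M potassium phosphate pH 7.4 at 37 °C for 60 min. Microsomes and S9 received 2.5 mM NADPH.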

Cytochrome P450 3A4 [5] = target: T1, Cytochrome P450 3A4 (Homo sapiens, UniProt P08684); experiment: Activity at recombinant CYP3A4 (unknown origin) expressed in baculovirus-infected insect cells treated with 1 uM BILR402 assessed as enzyme-mediated compound formation after 4 mins by LC-MS/MS analysis in presence of NADPH; type: ADME
T1 sequence (P08684 whole entry): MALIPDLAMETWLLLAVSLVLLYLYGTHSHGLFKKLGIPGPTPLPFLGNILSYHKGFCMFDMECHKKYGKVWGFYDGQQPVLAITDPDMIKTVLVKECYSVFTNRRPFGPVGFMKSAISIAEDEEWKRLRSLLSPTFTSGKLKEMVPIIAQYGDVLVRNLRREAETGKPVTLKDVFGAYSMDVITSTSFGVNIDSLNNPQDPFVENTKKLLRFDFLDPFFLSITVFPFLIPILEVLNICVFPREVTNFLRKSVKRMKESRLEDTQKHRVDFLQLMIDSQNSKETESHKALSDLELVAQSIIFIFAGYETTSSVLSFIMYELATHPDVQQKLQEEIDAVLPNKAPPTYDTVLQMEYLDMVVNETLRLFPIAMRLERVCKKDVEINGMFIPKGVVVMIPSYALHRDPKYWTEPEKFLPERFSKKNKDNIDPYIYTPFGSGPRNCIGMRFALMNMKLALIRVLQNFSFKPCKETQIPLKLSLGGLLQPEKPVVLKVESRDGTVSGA
Method in brief: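 rCYP3A4 (5 pmol/mL) incubated with BILR 402 at 1 or 10 μM in 0.1 M potassium phosphate/5 mM MgCl2, pH 7.4, with NADPH at 37 °C. Remaining BILR 402 and BILR 355 formed were read at 4 min by LC-MS/MS against a labelled internal standard.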

[6] = Drug excretion in mouse feces assessed as metabolite level; type: ADME, tissue-based
Liver microsome [7] = experiment: Drug level in human liver microsomes treated with BILR402 at 1 uM by LC-MS/MS analysis in presence of CYP2C19 inhibitor ticlopidine; type: ADME
Method in brief: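 BILR 402 (1 μM) was incubated with human liver microsomes (0.05 mg/mL) for 30 min with NADPH, with or without ticlopidine 20 μM final as CYP2C19 inhibitor. BILR 402 depletion and BILR 355 formation were measured by LC-MS/MS.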

[8] = Drug excretion in rat feces assessed as metabolite level; type: ADME, tissue-based
[9] = Drug excretion in dog feces assessed as unchanged drug level; type: ADME, tissue-based, Canis lupus familiaris; details: read-out: Drug excretion
[10] = Drug metabolism in human liver S9 fraction assessed as BILR402 metabolite formation at 5 uM by LC-MS/MS analysis; type: ADME, subcellular; details: s9, 5 µM; method in brief: as §1
[11] = Drug excretion in dog feces assessed as metabolite level; type: ADME, tissue-based, Canis lupus familiaris
Cytochrome P450 3A4 [12] = target: T1, Cytochrome P450 3A4; experiment: Activity at recombinant CYP3A4 (unknown origin) expressed in baculovirus-infected insect cells treated with 10 uM BILR402 assessed as enzyme-mediated compound formation at 10 uM after 4 mins by LC-MS/MS analysis in presence of NADPH
[13] = Drug metabolism in human liver S9 fraction assessed as BILR516 disproportionate human metabolite formation at 5 uM after 60 mins by LC-MS/MS analysis; type: ADME, subcellular; details: s9, 1 h; method in brief: as §1
Liver cytosol [14] = experiment: Drug metabolism in human liver cytosol assessed as BILR516 disproportionate human metabolite formation at 5 uM after 60 mins by LC-MS/MS analysis; type: ADME, tissue-based; details: 1 h; method in brief: as §1
Liver cytosol [15] = experiment: Drug metabolism in human liver cytosol assessed as BILR402 metabolite formation at 5 uM by LC-MS/MS analysis; type: ADME, tissue-based; method in brief: as §1
Liver microsome [16] = experiment: Drug metabolism in human liver microsomes assessed as BILR402 metabolite formation at 5 uM by LC-MS/MS analysis; type: ADME; method in brief: as §1
[17] = substrate: CCN1c2ncc(CCOc3ccnc4ccccc34)cc2C(=O)N(C)c2cccnc21; experiment: Drug metabolism in human liver cytosol assessed as aldehyde-oxidase-mediated BILR516 metabolite formation after 10 mins by Eadie-Hofstee plot analysis; type: ADME, tissue-based
Method in brief: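 Human liver cytosol (0.1 mg/mL) was incubated with BILR 402 at 12 concentrations, 0.061–125 μM, for 10 min at 37 °C in 0.05 M potassium phosphate pH 7.4 without NADPH, within the linear range for protein and time. […] Apparent Km and Vmax were derived from the kinetic data.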

- Drug metabolism [1]: metabolite_detected
Molecule: CCN1c2ncc(CCOc3cc(=O)[nH]c4ccccc34)cc2C(=O)N(C)c2cccnc21

- dose excreted [2]: 0%
- dose excreted [3]: 0%
- Drug metabolism (Liver microsome [4]): metabolite_not_detected
- Drug metabolism (Cytochrome P450 3A4 [5]): 0.15 µM
- Drug excretion [6]: 72.5%
- Drug metabolism (Liver microsome [7]): metabolite_detected
- Drug excretion [8]: 72.5%
- dose excreted [9]: 0%
- Drug metabolism [10]: metabolite_not_detected
- Drug excretion [11]: 72.5%
- Drug metabolism (Cytochrome P450 3A4 [12]): 0.9 µM
- Drug metabolism [13]: metabolite_not_detected
- Drug metabolism (Liver cytosol [14]): metabolite_not_detected
- Drug metabolism (Liver cytosol [15]): metabolite_not_detected
- Drug metabolism (Liver microsome [16]): metabolite_not_detected
Molecule: CCN1c2ncc(CCOc3cc[n+]([O-])c4ccccc34)cc2C(=O)N(C)c2cccnc21 [BILR 355]

B1: Aldehyde oxidase (Homo sapiens) (protein)
chain: MDRASELLFYVNGRKVIEKNVDPETMLLPYLRKKLRLTGTKYGCGGGGCGACTVMISRYNPITKRIRHHPANACLIPICSLYGAAVTTVEGIGSTHTRIHPVQERIAKCHGTQCGFCTPGMVMSIYTLLRNHPEPTLDQLTDALGGNLCRCTGYRPIIDACKTFCKTSGCCQSKENGVCCLDQGINGLPEFEEGSKTSPKLFAEEEFLPLDPTQELIFPPELMIMAEKQSQRTRVFGSERMMWFSPVTLKELLEFKFKYPQAPVIMGNTSVGPEVKFKGVFHPVIISPDRIEELSVVNHAYNGLTLGAGLSLAQVKDILADVVQKLPEEKTQMYHALLKHLGTLAGSQIRNMASLGGHIISRHPDSDLNPILAVGNCTLNLLSKEGKRQIPLNEQFLSKCPNADLKPQEILVSVNIPYSRKWEFVSAFRQAQRQENALAIVNSGMRVFFGEGDGIIRELCISYGGVGPATICAKNSCQKLIGRHWNEQMLDIACRLILNEVSLLGSAPGGKVEFKRTLIISFLFKFYLEVSQILKKMDPVHYPSLADKYESALEDLHSKHHCSTLKYQNIGPKQHPEDPIGHPIMHLSGVKHATGEAIYCDDMPLVDQELFLTFVTSSRAHAKIVSIDLSEALSMPGVVDIMTAEHLSDVNSFCFFTEAEKFLATDKVFCVGQLVCAVLADSEVQAKRAAKRVKIVYQDLEPLILTIEESIQHNSSFKPERKLEYGNVDEAFKVVDQILEGEIHMGGQEHFYMETQSMLVVPKGEDQEMDVYVSTQFPKYIQDIVASTLKLPANKVMCHVRRVGGAFGGKVLKTGIIAAVTAFAANKHGRAVRCVLERGEDMLITGGRHPYLGKYKAGFMNDGRILALDMEHYSNAGASLDESLFVIEMGLLKMDNAYKFPNLRCRGWACRTNLPSNTAFRGFGFPQAALITESCITEVAAKCGLSPEKVRIINMYKEIDQTPYKQEINAKNLIQCWRECMAMSSYSLRKVAVEKFNAENYWKKKGLAMVPLKFPVGLGSRAAGQAAALVHIYLDGSVLVTHGGIEMGQGVHTKMIQVVSRELRMPMSNVHLRGTSTETVPNANISGGSVVADLNGLAVKDACQTLLKRLEPIISKNPKGTWKDWAQTAFDESINLSAVGYFRGYESDMNWEKGEGQPFEYFVYGAACSEVEIDCLTGDHKNIRTDIVMDVGCSINPAIDIGQIEGAFIQGMGLYTIEELNYSPQGILHTRGPDQYKIPAICDMPTELHIALLPPSQNSNTLYSSKGLGESGVFLGCSVFFAIHDAVSAARQERGLHGPLTLNSPLTPEKIRMACEDKFTKMIPRDEPGSYVPWNVPI
- Km [17]: 0.772 µM
- Vmax [17]: 0.000337 µmol/min
